# This is a sample that favours compounds with a hit; in the whole collection about 3.8% have one here.
# ANO1 block – blocks the mouse calcium-activated chloride channel TMEM16A | Q8BHY3 | HEK293 TMEM16A/YFP iodide influx fluorescence, ionomycin | normalized B-score (activity score, 25-100; higher = stronger inhibition) at 10 µM | 310,000 compounds, 1.2% hits | AID 588511;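 active = ratio plate-corrected score three or more library SD toward inhibition, starting fluorescence score within five deviations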;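 also: score derived from kinetic fluorescence span divided by baseline fluorescence per well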
# Target sequence (Q8BHY3 whole entry, looked up): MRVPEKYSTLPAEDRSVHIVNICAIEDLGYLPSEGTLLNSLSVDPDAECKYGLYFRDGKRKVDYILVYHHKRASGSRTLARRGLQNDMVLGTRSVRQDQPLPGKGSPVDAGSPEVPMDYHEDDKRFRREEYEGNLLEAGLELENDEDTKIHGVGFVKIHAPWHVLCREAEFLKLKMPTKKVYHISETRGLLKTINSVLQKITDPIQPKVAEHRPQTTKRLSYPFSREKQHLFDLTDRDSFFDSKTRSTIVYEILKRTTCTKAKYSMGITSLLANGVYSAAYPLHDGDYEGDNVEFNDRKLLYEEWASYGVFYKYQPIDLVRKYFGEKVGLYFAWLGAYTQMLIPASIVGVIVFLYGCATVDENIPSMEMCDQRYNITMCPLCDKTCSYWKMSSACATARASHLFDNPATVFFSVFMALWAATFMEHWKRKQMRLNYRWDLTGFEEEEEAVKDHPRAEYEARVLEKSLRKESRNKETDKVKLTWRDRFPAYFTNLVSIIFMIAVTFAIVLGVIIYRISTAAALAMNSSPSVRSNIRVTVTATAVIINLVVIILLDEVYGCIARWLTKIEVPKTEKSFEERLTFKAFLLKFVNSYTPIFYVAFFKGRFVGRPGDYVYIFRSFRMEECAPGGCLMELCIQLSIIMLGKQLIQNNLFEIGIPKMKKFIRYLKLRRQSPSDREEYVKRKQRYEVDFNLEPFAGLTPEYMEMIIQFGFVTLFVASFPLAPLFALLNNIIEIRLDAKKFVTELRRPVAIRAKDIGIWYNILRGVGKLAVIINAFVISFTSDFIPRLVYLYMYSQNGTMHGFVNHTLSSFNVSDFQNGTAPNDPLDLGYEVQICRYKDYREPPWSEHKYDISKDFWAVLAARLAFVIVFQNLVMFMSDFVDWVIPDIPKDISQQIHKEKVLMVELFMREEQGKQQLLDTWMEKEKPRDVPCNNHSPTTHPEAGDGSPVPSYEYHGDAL
# MC4R antagonist – human MC4R antagonism in cAMP assay | MC4R-expressing cells, MTII-stimulated cAMP, LANCE TR-FRET | inhibition, % at 6.5 µM | 360,000 compounds, 0.48% hits | AID 540295;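 active = inhibition above its plate's cutoff, the mean of tested wells on that plate plus 3 SD, cut at about 29% in these data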;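 also: 0% = Melanotan II alone and 100% = Melanotan II plus saturating MCL0020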
#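 Test system: U2OS cells stably expressing human melanocortin 4 receptor (MC4R); also added: Melanotan II challenge; compound: 6.5 µM single dose; timing: 30-min compound preincubation, 1-h Melanotan II challenge, 1-h detection, room temperature; signal: Eu-cAMP/anti-cAMP TR-FRET, emission 671 nm; repeats: one well per compound, no replicates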
# Beta cell apopt – blocks beta cell apoptosis | INS-1E cytokine-induced death, ATP luminescence, 48 h; percent of positive-control rescue, neutral wells zero | protection from apoptosis, % (concentration not given with the values) | 300,000 compounds, 0.8% hits | AID 435005;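 active = Every replicate reaches about 75%, or at least half do and their mean reaches it too, limit read from the data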;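 also: 0% = cytokine-treated negative control wells and 100% = positive control rescue; higher means more ATP so stronger rescue from cytokine killing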
# ANO1 activ – activators or potentiators of mouse TMEM16A chloride channel | Q8BHY3 | HEK293 TMEM16A/YFP-H148Q/I152L, iodide quench fluorescence; stronger effect = lower value | B-score at 10 µM | 340,000 compounds, 0.3% hits | AID 623877;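 active = fluorescence-ratio B-score plate-corrected deviation score at least 3 library SD below zero, with starting fluorescence score within 5 deviations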;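 also: channel opened by trigger with iodide after compound preincubation; score built on the fluorescence ratio of max minus min over baseline; more negative score means more quench and so TMEM16A activation or potentiation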
# MC4R barr agon – agonists of human melanocortin 4 receptor (MC4R) beta-arrestin; P32245; U2OS MC4R beta-arrestin complementation, luminescence; percent of melanotan II response, DMSO zero; activation, % at 8.9 µM; 360,000 compounds, 0.98% hits;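 active = activation above a per-plate cutoff, the mean activation of sample wells on that plate plus 3 SD, cut at about 8% in these data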
# CSC inhib – cancer stem cell inhibition. 300,000 compounds, 1.1% hits. AID 2717. cancer stem cell-like cells viability, luminescence. inhibition, % at 7.5 µM; in the data active = inhibition above about 75%; tested in HMLE shEcad cells
# TMEM16A reconf – reconfirmed blocker of mouse TMEM16A calcium-activated chloride channel. inhibition, % at 10 µM. shares compounds with ANO1 block. 2,300 compounds, 39% hits. AID 652189. HEK293 TMEM16A/YFP-H148Q, iodide quench fluorescence; ionomycin added to raise cell calcium;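 active = mean duplicate percent inhibition, scaled so buffer wells are 0 and the reference blocker 100, over three buffer SD above buffer mean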
# HEK293 Ca mobil – calcium mobilization counter-screen hit for TMEM16A inhibitor series; shares compounds with ANO1 block; TMEM16A/YFP HEK293, Fluo4 calcium mobilization; calcium response (% of ionomycin), % at 10 µM; 2,300 compounds, 2% hits; AID 652231;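 active = duplicate-averaged calcium signal over 20% of the ionomycin maximum, relative to buffer baseline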;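 also: each well's signal is peak minus trough fluorescence divided by its pre-addition baseline; 0% = buffer wells and 100% = ionomycin wells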
# YFP-HEK293 quench – counter-screen for TMEM16A inhibitors: effect in parental YFP-HEK293 cells; shares compounds with ANO1 block; iodide YFP quench, ionomycin; YFP ratio F(max-min)/F0 at 10 µM; 2,300 tested, under 10 active;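 active = yellow fluorescent protein signal ratio exceeding the buffer control mean by over 5 SD of those controls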;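 also: ratio is mean of duplicate wells from kinetic YFP trace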
# ClC-1 inh – selectivity of TMEM16A inhibitors: inhibition of rat ClC-1 chloride channel; shares compounds with ANO1 block; CHO ClC-1-YFP, iodide influx fluorescence quench; iodide control reads 0, buffer control 100; ratio percent, % at 10 µM; 2,300 tested, under 10 active;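 active = duplicate-mean ratio percent above the mean of iodide-only control wells, which defines zero, plus 5 of their SD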;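 also: higher percent means stronger block of ClC-1 iodide influx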
# * = called active by the depositor; i = inactive; . = no result shown.
SMILES,ANO1 block,MC4R antagonist,Beta cell apopt,ANO1 activ,MC4R barr agon,CSC inhib,TMEM16A reconf,HEK293 Ca mobil,YFP-HEK293 quench,ClC-1 inh
C(=C\c1ccccc1)/CN1CCN(C(c2ccccc2)c2ccccc2)CC1,i,0.4,.,i,0.0,.,.,.,.,.
Cc1[nH]n(-c2ccccc2)c(=O)c1/C=N/NC(=O)c1ccc(O)cc1O,i,24.5,.,i,-3.2,.,.,.,.,.
Cc1[nH]nc(-c2ccc(O)cc2O)c1-c1nc2ccccc2s1,i,7.4,.,i,-0.5,4.9,.,.,.,.
Cc1ccc(S(=O)(=O)Nc2nc3ccccc3nc2NCc2ccco2)cc1C,100*,-1.7,-4.8,i,-0.5,-1.4,i,i,-0.975,-15.0
Cn1nc(C(F)(F)F)c(/C=N/OC(=O)c2ccccc2)c1Cl,i,4.7,-7.2,i,-0.4,10.8,.,.,.,.
CCN(CC)S(=O)(=O)c1cccc(NC(=O)COC(=O)CCC(=O)c2cccs2)c1,i,3.2,-1.8,i,-0.6,-7.4,.,.,.,.
C[C@@H]1CN([C@@H](C)CO)C(=O)c2cc(Br)cnc2O[C@H]1CN(C)C(=O)Nc1ccc2c(c1)OCO2,.,3.9,.,.,-1.6,.,.,.,.,.
O=C1N/C(=N/N=C/c2ccco2)SC1Cc1ccccc1 (centres undefined),i,7.4,-0.8,i,-1.9,-4.4,.,.,.,.
CSc1ccc(-c2nc(CSCC(=O)N3CCOCC3)c(C)o2)cc1,25*,5.3,-6.9,i,-0.5,-2.0,27.5%*,i,-1.05,-14.0
c1ccc(CN2CCN(c3ncnc4c3[nH]c3ccccc34)CC2)cc1,100*,3.3,65.4,i,0.3,.,19.0%*,i,-0.992,-24.5
O=C(COC(=O)c1ccc([N+](=O)[O-])cc1Cl)NCc1ccco1,.,9.6,-3.9,i,1.3,-3.7,.,.,.,.
CCN(CC)S(=O)(=O)c1cc(NC(=O)COC(=O)CCC(=O)c2cccs2)ccc1C,25*,3.5,1.4,i,1.2,-4.0,23.5%*,i,-0.968,-9.5
CC1=C(c2ccc(C)cc2)S(=O)(=O)N(CC(=O)O)C1=O,25*,13.6,-7.4,i,-2.1,-10.6,i,i,-1.05,-13.5
CC(C)(C)OC(=O)N1CCN(c2ccc(CNC(=O)c3ccc(Cl)cc3)cc2)CC1,100*,2.0,.,i,1.4,26.4,22.5%*,i,-1.13,-12.0
O=S(=O)(c1cccc2nonc12)N1CCCCCC1,i,9.1,0.2,i,-2.0,-6.3,i,i,-0.895,-4.5
CCOC(=O)c1ccc(NC(=O)Nc2cccc(C)n2)cc1,i,15.9,-0.6,i,2.1,-3.0,.,.,.,.
CCn1nc(C)cc1C(=O)N1CCCC(Nc2ccc(C(C)C)cc2)C1 (centres undefined),.,-3.0,.,i,-3.4,.,.,.,.,.
CCSc1nnc(NC(=O)Cc2ccc(OC)c(OC)c2)s1,100*,2.2,-5.2,i,-2.4,-1.0,i,i,-0.865,-13.0
O=C(CSc1n[nH]c(-c2ccccc2O)n1)NC1CCCCC1,100*,-0.5,-1.5,i,0.8,30.9,i,i,-1.27,11.5
COc1ccc(C(=O)N2CCN(Cc3ccccc3[N+](=O)[O-])CC2)cc1,i,5.5,-4.3,i,-0.3,1.3,.,.,.,.

# High-throughput results from PubChem.
